Measured values as given in paper PMC7340475 (Drug Design, Development and Therapy, 2020).
Like-named read-outs stand apart in the source and are kept apart here.

Experiments:
[1] = test system: CHO cells; conditions: cited from earlier work
[2] = molecular target: T1, α2C-AR (Homo sapiens, UniProt P18825); assay: Saturation binding assay of the radioligand; conditions: read-out: KD α2C-AR
T1 sequence (P18825 1-462): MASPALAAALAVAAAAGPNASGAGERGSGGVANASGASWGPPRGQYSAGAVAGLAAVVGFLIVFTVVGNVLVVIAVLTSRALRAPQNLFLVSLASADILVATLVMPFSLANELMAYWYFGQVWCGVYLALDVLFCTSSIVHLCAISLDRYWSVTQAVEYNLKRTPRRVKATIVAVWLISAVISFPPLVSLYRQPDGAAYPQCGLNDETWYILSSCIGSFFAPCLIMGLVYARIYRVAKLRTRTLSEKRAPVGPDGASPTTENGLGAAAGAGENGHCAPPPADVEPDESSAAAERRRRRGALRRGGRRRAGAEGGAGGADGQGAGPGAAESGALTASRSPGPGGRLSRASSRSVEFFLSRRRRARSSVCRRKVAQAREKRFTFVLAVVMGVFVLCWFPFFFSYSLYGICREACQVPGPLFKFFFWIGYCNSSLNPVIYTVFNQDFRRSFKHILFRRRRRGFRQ
Summary of the method: (§1)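 Saturation binding used membranes from COS-7 cells transiently expressing each human α2-AR subtype. Membranes were incubated 1 h at room temperature with 0.1–10 nM [125I]-PIC in 50 mM Tris-HCl/120 mM sucrose. […] Reactions were stopped with PBS and filtered through GF/B. Radioactivity was counted and KD came from nonlinear regression.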

[3] = molecular target: T2, α2A-AR (Homo sapiens, UniProt P08913); assay: Saturation binding assay of the radioligand; conditions: read-out: KD α2A-AR
T2 sequence (P08913 1-465): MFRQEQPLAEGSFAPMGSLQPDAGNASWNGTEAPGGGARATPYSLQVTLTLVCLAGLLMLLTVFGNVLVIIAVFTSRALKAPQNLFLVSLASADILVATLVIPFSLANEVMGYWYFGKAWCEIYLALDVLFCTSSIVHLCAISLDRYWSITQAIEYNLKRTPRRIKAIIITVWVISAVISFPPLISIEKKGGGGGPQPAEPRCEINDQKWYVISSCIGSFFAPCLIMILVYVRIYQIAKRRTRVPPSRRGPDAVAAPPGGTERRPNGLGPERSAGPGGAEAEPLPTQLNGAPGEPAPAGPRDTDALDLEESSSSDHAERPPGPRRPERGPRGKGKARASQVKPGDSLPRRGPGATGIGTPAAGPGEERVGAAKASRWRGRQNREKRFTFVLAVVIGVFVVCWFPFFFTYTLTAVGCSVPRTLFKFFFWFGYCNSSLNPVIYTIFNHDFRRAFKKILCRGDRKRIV
Summary of the method: as §1

[4] = molecular target: T2, α2A-AR; assay: cAMP-Glo assay, forskolin induced cAMP accumulation in transfected COS-7 cells; format: cell-based

In the case of `CNC[C@H](O)c1ccc(O)c(O)c1` [epinephrine], the “effect on cAMP production” value ([1]; from 10^−7 to 10^−6 M) is listed as “increase” and the “effect on cAMP production” value ([1]; from 10^−9 to 10^−8 M) is listed as “inhibition”.

In the case of `Clc1cc(I)cc(Cl)c1NC1=NCCN1` [[^125I]-PIC, [^125I]-paraiodoclonidine], the Kd [2] is reported as 0.802 ± 0.053 nM and the Kd [3] is reported as 0.209 ± 0.06 nM.

For `NC[C@H](O)c1ccc(O)c(O)c1` [norepinephrine], the “effect on cAMP production” value ([4]; higher concentrations (10^−3-10^−7M)) was “stimulated the expression of cAMP” and the “effect on cAMP production” value ([4]; lower concentrations (10^−10-10^−8M)) was “inhibited the production of cAMP”.

In the case of `Cc1ccc(N(CC2=NCCN2)c2cccc(O)c2)cc1` [phentolamine], the “effect on the production of cAMP, compound alone” value ([4]; forskolin, no norepinephrine) is reported as “did not have any effect”.
